Source: ChEMBL document CHEMBL4177701, “A novel series of enoyl reductase inhibitors targeting the ESKAPE pathogens, Staphylococcus aureus and Acinetobacter baumannii” (Bioorg Med Chem, 2018)
pIC50, pKi: −log10 of the molar value. ≈ marks a conversion by molar mass, not a printed value. Calls of active or inactive are those of the source. The calls are words filed in the database; no cut-off is given here.

What was measured:
Acinetobacter baumannii [1] = test: Synergistic antibacterial activity against Acinetobacter baumannii 2208 ATCC 19606 assessed as colistin MIC by checkerboard method; assay type: functional; details: ATCC 19606 = CIP 70.34 = JCM 6841 2208
HepG2 [2] = test: Cytotoxicity against human HepG2 cells assessed as reduction in cell viability after 24 hrs in presence of 0.5% FBS by MTT assay; assay type: cell-based; details: HepG2, 24 h
Procedure, shortened: (§1)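 HepG2 cells in EMEM with either 10% FBS or 0.5% FBS plus 10% Cell-Ess serum replacement. Seeded at 25,000 cells/well and incubated overnight at 37 °C, 5% CO2. Treated 24 h at 100–3 μg/mL, with matched DMSO controls. MTT added for 2 h, formazan extracted in DMSO, absorbance read at 570 nm. Run in duplicate; IC50 taken from the viability plot against the DMSO control.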

[3] = Selectivity index, ratio for IC50 for human HepG2 cells to MIC for Staphylococcus aureus RN4220; assay type: toxicity; details: read-out: Selectivity Index
Acinetobacter baumannii [4] = test: Synergistic antibacterial activity against MDR Acinetobacter baumannii ATCC BAA-1605 assessed as fold reduction in colistin MIC by checkerboard method; assay type: functional
Acinetobacter baumannii [5] = test: Synergistic antibacterial activity against MDR Acinetobacter baumannii ATCC BAA-1605 assessed as fractional inhibitory concentration in presence of colistin by checkerboard method; assay type: functional
Acinetobacter baumannii [6] = test: Antibacterial activity against Acinetobacter baumannii 2208 ATCC 19606 by microbroth dilution method; assay type: functional; details: ATCC 19606 = CIP 70.34 = JCM 6841 2208
Procedure, shortened: (§2)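 Microbroth dilution MIC; each value is the mean of at least two runs, within two-fold experimental uncertainty.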

[7] = Inhibition of Acinetobacter baumannii 2208 ATCC 19606 FabI using crotonyl-CoA as substrate in presence of NADPH/NADH after 10 mins by fluorescence assay; set-up: species or system Acinetobacter baumannii ATCC 19606 = CIP 70.34 = JCM 6841
Procedure, shortened: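 AbFabI, 200 nM, in 50 mM MES/100 mM NaCl with 200 μM NADH, 0.1 mg/mL BSA and 0.01% triton. Reaction started with 300 μM crotonyl-CoA. NADH fluorescence read at 340/460 nm. Compounds tested at 0.4 nM–200 μM. Initial 10-min slopes were compared with a DMSO no-compound control. At least two independent experiments, each in duplicate; two-fold uncertainty.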

Acinetobacter baumannii [8] = test: Synergistic antibacterial activity against Acinetobacter baumannii 2208 ATCC 19606 in presence of polymixin B by checkerboard method; assay type: functional; details: ATCC 19606 = CIP 70.34 = JCM 6841 2208
Acinetobacter baumannii [9] = test: Synergistic antibacterial activity against Acinetobacter baumannii 2208 ATCC 19606 assessed as polymixin B MIC by checkerboard method; assay type: functional; details: ATCC 19606 = CIP 70.34 = JCM 6841 2208
[10] = Selectivity index, ratio for IC50 for human HepG2 cells to MIC for methicillin-resistant Staphylococcus aureus subsp. aureus Rosenbach ATCC 43300; assay type: toxicity
Acinetobacter baumannii [11] = test: Synergistic antibacterial activity against MDR Acinetobacter baumannii ATCC BAA-1605 assessed as colistin MIC by checkerboard method; assay type: functional
[12] = target: T1, Enoyl-[acyl-carrier-protein] reductase [NADPH] FabI (Staphylococcus aureus) (UniProt Q6GI75); test: Binding affinity to Staphylococcus aureus subsp. aureus Rosenbach ATCC 43300 FabI by SPR assay
T1 sequence (whole entry): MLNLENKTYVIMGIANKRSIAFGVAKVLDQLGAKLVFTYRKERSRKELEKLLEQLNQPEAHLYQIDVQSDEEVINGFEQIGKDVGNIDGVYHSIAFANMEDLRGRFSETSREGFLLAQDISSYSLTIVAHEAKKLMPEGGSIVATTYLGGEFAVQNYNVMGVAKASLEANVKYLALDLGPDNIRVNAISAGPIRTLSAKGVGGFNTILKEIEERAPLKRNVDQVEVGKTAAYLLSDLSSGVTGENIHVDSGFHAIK

[13] = target: T2, Enoyl-[acyl-carrier-protein] reductase [NADPH] FabI (Staphylococcus aureus, UniProt Q6GI75); test: Competitive inhibition of Staphylococcus aureus subsp. aureus Rosenbach ATCC 43300 FabI using crotonyl-CoA as substrate in presence of NADPH/NADH after 10 mins by fluorescence assay
T2 sequence (Q6GI75 whole entry): T1 sequence (whole entry)

[14] = Competitive inhibition of Acinetobacter baumannii 2208 ATCC 19606 FabI using crotonyl-CoA as substrate in presence of NADPH/NADH after 10 mins by fluorescence assay; set-up: species or system Acinetobacter baumannii ATCC 19606 = CIP 70.34 = JCM 6841
Staphylococcus aureus [15] = test: Antibacterial activity against Staphylococcus aureus Newman by microbroth dilution method; assay type: functional; procedure, shortened: as §2
HepG2 [16] = test: Cytotoxicity against human HepG2 cells assessed as reduction in cell viability after 24 hrs in presence of 10% FBS by MTT assay; assay type: cell-based; details: HepG2, 24 h; procedure, shortened: as §1
Acinetobacter baumannii [17] = test: Synergistic antibacterial activity against Acinetobacter baumannii 2208 ATCC 19606 assessed as fractional inhibitory concentration in presence of polymixin B by checkerboard method; assay type: functional, ATCC 19606 = CIP 70.34 = JCM 6841 2208
Acinetobacter baumannii [18] = test: Synergistic antibacterial activity against Acinetobacter baumannii 2208 ATCC 19606 in presence of colistin by checkerboard method; assay type: functional; details: ATCC 19606 = CIP 70.34 = JCM 6841 2208
[19] = Selectivity index, ratio for IC50 for human HepG2 cells to MIC for Staphylococcus aureus RN4220 over-expressing FabI; assay type: toxicity
[20] = test system: Acinetobacter baumannii ATCC 19606 = CIP 70.34 = JCM 6841; test: Binding affinity to Acinetobacter baumannii 2208 ATCC 19606 FabI by SPR assay
Staphylococcus aureus [21] = test: Selectivity ratio of MIC for Staphylococcus aureus RN4220 over-expressing FabI to MIC for Staphylococcus aureus RN4220; assay type: functional
Acinetobacter baumannii [22] = test: Synergistic antibacterial activity against MDR Acinetobacter baumannii ATCC BAA-1605 in presence of colistin by checkerboard method; assay type: functional
Procedure, shortened: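 Checkerboard broth dilution in tryptic soy broth. Colistin 4 to 0.03 μg/mL against analog 100 to 0.19 μg/mL, crossed. Clear wells scored. ΣFIC = C/MIC(compound) + C/MIC(partner); <0.5 synergy, 0.5–2 indifference, >2 antagonism.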

Escherichia coli [23] = test: Antibacterial activity against Escherichia coli BW25113 harboring TolC deletion mutant by microbroth dilution method; assay type: functional
Procedure, shortened: (§3)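 Broth microdilution MIC; reported value is mean of at least two runs, within two-fold experimental uncertainty.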

Staphylococcus aureus [24] = test: Antibacterial activity against methicillin-resistant Staphylococcus aureus subsp. aureus Rosenbach ATCC 43300 by microbroth dilution method; assay type: functional; procedure, shortened: as §3
Acinetobacter baumannii [25] = test: Synergistic antibacterial activity against Acinetobacter baumannii 2208 ATCC 19606 assessed as fractional inhibitory concentration in presence of colistin by checkerboard method; assay type: functional, ATCC 19606 = CIP 70.34 = JCM 6841 2208
Escherichia coli [26] = test: Antibacterial activity against Escherichia coli BW25113 mutant by microbroth dilution method; assay type: functional; procedure, shortened: as §3
Staphylococcus aureus [27] = test: Antibacterial activity against Staphylococcus aureus RN4220 by microbroth dilution method; assay type: functional; procedure, shortened: as §3
Staphylococcus aureus [28] = test: Antibacterial activity against Staphylococcus aureus RN4220 over-expressing FabI by microbroth dilution method; assay type: functional; procedure, shortened: as §3
[29] = Protein binding in dog serum; assay type: ADME, cell-free, Canis lupus familiaris; details: read-out: PB (converted)
[30] = Protein binding in mouse serum; assay type: ADME, cell-free; details: read-out: PB (converted)
[31] = Protein binding in human serum; assay type: ADME, cell-free; details: read-out: PB (converted)
[32] = Protein binding in rat serum; assay type: ADME, cell-free; details: read-out: PB (converted)

Row | SMILES | MIC (Acinetobacter baumannii [1]) | IC50 (HepG2 [2]) | MIC (Acinetobacter baumannii [6]) | pIC50 [7] | Activity [12] | pKi [13] | pKi [14] | MIC (Staphylococcus aureus [15]) | IC50 (HepG2 [16]) | MIC (Acinetobacter baumannii [18]) | Activity [20] | Selectivity ratio (Staphylococcus aureus [21]) | MIC (Staphylococcus aureus [24]) | FIC (Acinetobacter baumannii [25]) | MIC (Escherichia coli [26]) | MIC (Staphylococcus aureus [27]) | MIC (Staphylococcus aureus [28]) | further results
1 | COc1ccccc1C1CCN(C(=O)/C=C/c2ccc(NC(C)=O)nc2)C1 (racemic) | 0.39 µg/mL | 138 µg/mL | > 200 µg/mL | 6.38 | Active | 5.89 | 6.70 | 34.2 µM (≈ 12.5 µg/mL) | 219 µg/mL | 25 µg/mL | Active | 4 |  |  |  |  |  | Selectivity ratio [3]: > 10; fold change (FC) (Acinetobacter baumannii [4]): 10; FIC (Acinetobacter baumannii [5]): 0.31; MIC (Acinetobacter baumannii [8]): 50 µg/mL; MIC (Acinetobacter baumannii [9]): 15 µg/mL; Selectivity ratio [10]: 8.8; MIC (Acinetobacter baumannii [11]): 0.78 µg/mL; FIC (Acinetobacter baumannii [17]): 0.37; Selectivity ratio [19]: 4.4; MIC (Acinetobacter baumannii [22]): 12.5 µg/mL; MIC (Escherichia coli [23]): 0.75 µg/mL (≈ 2.05 µM)
2 | COc1ccccc1C1CCN(C(=O)Cc2c(F)cccc2F)C1 (racemic) | 0.19 µg/mL | 65 µg/mL | > 200 µg/mL | 5.52 | Active | 5.68 | 5.82 | 151 µM (≈ 50 µg/mL) | 279 µg/mL | 50 µg/mL | Active |  | > 200 µg/mL | 0.38 | > 200 µg/mL |  |  | 
3 | O=C(Cc1c(F)cccc1Cl)N1CCC(c2ccc3c(c2)OCO3)C1 (racemic) |  |  | > 200 µg/mL | < 3.70 | Active | 6.15 | < 4.00 | 69.1 µM (≈ 25 µg/mL) |  |  | Active | >4 | > 200 µg/mL |  | > 200 µg/mL | 25 µg/mL (≈ 69.1 µM) |  | 
4 | O=C(Cc1ccccc1F)N1CCC(c2ccccc2)C1 (racemic) | 0.19 µg/mL | 76 µg/mL | > 200 µg/mL | 5.41 | Active | 5.72 | 5.70 | 176 µM (≈ 50 µg/mL) | 160 µg/mL | 25 µg/mL | Active |  | 100 µg/mL (≈ 353 µM) | 0.25 | > 200 µg/mL | 50 µg/mL (≈ 176 µM) | 200 µg/mL (≈ 706 µM) | 
5 | Cc1c(CN(C)C(=O)/C=C/c2cnc3c(c2)CCC(=O)N3)oc2ccccc12 [AFN-1252] |  |  |  |  |  |  |  |  |  |  |  |  |  |  |  |  |  | fraction unbound [29]: 0.05; fraction unbound [30]: 0.05; fraction unbound [31]: 0.05; fraction unbound [32]: 0.05
6 | O=C(Cc1cccc(F)c1F)N1CCC(c2ccccc2)C1 (racemic) | 0.19 µg/mL | 68 µg/mL | > 200 µg/mL | 5.03 | Active | 5.57 | 5.33 | 166 µM (≈ 50 µg/mL) | 125 µg/mL | 25 µg/mL | Active |  | 100 µg/mL (≈ 332 µM) | 0.25 | > 200 µg/mL | 50 µg/mL (≈ 166 µM) | 200 µg/mL (≈ 664 µM) | 
